ChEMBL document CHEMBL4229573, “Discovery of Quinazolines That Activate SOS1-Mediated Nucleotide Exchange on RAS” (ACS Med Chem Lett, 2018)
The source made the active and inactive calls. No cut-off for these calls is given here.

How the values were obtained:
[1] = target: T1, Son of sevenless homolog 1 (Homo sapiens) (UniProt Q07889); assay: Activation of SOS1 in human HeLa cells assessed as effect on ERK1/2 phosphorylation at T202/Y204 residue by measuring […] at 12.5 uM after 30 mins by Western blot analysis relative to control; type: cell-based
T1 sequence (whole entry): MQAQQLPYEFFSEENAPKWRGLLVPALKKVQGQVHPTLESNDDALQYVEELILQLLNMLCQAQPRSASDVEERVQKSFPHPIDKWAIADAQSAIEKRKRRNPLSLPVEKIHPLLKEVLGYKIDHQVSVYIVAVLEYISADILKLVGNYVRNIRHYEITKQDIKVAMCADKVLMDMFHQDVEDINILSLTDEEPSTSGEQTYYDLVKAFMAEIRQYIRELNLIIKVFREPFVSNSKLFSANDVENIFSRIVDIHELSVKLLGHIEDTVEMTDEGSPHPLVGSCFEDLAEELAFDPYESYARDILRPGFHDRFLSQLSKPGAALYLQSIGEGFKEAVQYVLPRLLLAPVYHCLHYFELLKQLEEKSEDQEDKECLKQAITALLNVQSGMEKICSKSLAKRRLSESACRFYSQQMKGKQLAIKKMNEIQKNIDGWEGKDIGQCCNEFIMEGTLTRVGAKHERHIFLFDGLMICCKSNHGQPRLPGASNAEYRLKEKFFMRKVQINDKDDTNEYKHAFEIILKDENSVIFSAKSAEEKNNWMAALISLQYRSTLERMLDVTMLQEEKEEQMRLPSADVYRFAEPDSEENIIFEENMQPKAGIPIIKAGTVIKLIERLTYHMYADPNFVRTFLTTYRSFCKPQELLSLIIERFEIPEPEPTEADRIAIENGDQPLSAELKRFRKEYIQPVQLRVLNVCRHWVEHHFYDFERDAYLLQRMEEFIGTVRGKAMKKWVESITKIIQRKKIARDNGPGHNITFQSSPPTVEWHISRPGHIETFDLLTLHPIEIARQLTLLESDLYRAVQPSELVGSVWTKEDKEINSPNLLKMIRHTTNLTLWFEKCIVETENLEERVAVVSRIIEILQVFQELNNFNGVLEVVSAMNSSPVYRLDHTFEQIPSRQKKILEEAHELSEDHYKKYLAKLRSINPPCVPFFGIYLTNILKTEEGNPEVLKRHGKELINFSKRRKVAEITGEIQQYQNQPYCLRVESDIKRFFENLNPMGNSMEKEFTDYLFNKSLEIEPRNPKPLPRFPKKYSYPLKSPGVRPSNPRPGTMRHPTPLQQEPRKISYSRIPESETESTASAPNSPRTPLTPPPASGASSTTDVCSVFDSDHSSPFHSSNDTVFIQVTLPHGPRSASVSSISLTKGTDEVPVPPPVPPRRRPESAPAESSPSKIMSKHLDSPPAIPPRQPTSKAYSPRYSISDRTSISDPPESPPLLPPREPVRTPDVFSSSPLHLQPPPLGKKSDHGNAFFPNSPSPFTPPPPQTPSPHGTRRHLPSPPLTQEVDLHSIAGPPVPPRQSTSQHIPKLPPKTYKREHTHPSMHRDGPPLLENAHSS
Summary of the method: (§1)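 HeLa cells treated for 30 min with compound at concentrations up to 100 μM. RAS-GTP and ERK1/2 phosphorylated at T202/Y204 were detected by blotting and quantified. EGF (50 ng/mL, 5 min) served as the positive control for pathway activation.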

[2] = target: T1, Son of sevenless homolog 1 (Homo sapiens); assay: Activation of SOS1 in human HeLa cells assessed as effect on RAS-GTP levels by measuring […] at 25 uM after 30 mins by active RAS pull-down assay relative to control; type: cell-based; summary of the method: as §1
[3] = target: T1, Son of sevenless homolog 1 (Homo sapiens); assay: Activation of SOS1 in human HeLa cells assessed as effect on RAS-GTP levels by measuring […] at 3.1 uM after 30 mins by active RAS pull-down assay relative to control; type: cell-based; summary of the method: as §1
[4] = target: T1, Son of sevenless homolog 1 (Homo sapiens); assay: Activation of SOS1 in human HeLa cells assessed as effect on RAS-GTP levels by measuring […] at 100 uM after 30 mins by active RAS pull-down assay relative to control; type: cell-based; summary of the method: as §1
[5] = target: T1, Son of sevenless homolog 1 (Homo sapiens); assay: Activation of SOS1 in human HeLa cells assessed as effect on ERK1/2 phosphorylation at T202/Y204 residue by measuring […] at 25 uM after 30 mins by Western blot analysis relative to control; type: cell-based; summary of the method: as §1
[6] = target: T1, Son of sevenless homolog 1 (Homo sapiens); assay: Activation of SOS1 in human HeLa cells assessed as effect on ERK1/2 phosphorylation at T202/Y204 residue by measuring […] at 50 uM after 30 mins by Western blot analysis relative to control; type: cell-based; summary of the method: as §1
[7] = target: T1, Son of sevenless homolog 1 (Homo sapiens); assay: Activation of SOS1 in human HeLa cells assessed as effect on RAS-GTP levels by measuring […] at 6.3 uM after 30 mins by active RAS pull-down assay relative to control; type: cell-based; summary of the method: as §1
[8] = target: T1, Son of sevenless homolog 1 (Homo sapiens); assay: Activation of SOS1 in human HeLa cells assessed as effect on ERK1/2 phosphorylation at T202/Y204 residue by measuring […] at 3.1 uM after 30 mins by Western blot analysis relative to control; type: cell-based; summary of the method: as §1
[9] = target: T1, Son of sevenless homolog 1 (Homo sapiens); assay: Activation of SOS1 in human HeLa cells assessed as effect on ERK1/2 phosphorylation at T202/Y204 residue by measuring […] at 100 uM after 30 mins by Western blot analysis relative to control
[10] = target: T1, Son of sevenless homolog 1 (Homo sapiens); assay: Activation of SOS1 in human HeLa cells assessed as effect on RAS-GTP levels by measuring […] at 12.5 uM after 30 mins by active RAS pull-down assay relative to control; type: cell-based; summary of the method: as §1
[11] = target: T1, Son of sevenless homolog 1 (Homo sapiens); assay: Activation of SOS1 in human HeLa cells assessed as effect on RAS-GTP levels by measuring […] at 50 uM after 30 mins by active RAS pull-down assay relative to control; type: cell-based; summary of the method: as §1
[12] = target: T1, Son of sevenless homolog 1 (Homo sapiens); assay: Activation of SOS1 in human HeLa cells assessed as effect on ERK1/2 phosphorylation at T202/Y204 residue by measuring […] at 6.3 uM after 30 mins by Western blot analysis relative to control; type: cell-based; summary of the method: as §1
[13] = target: Mitogen-activated protein kinase 1 (Homo sapiens) (UniProt P28482); assay: Inhibition of human ERK2 using myelin basic protein as substrate measured in presence of [gamma33P]ATP
Chain of Mitogen-activated protein kinase 1 (Homo sapiens) (P28482 whole entry): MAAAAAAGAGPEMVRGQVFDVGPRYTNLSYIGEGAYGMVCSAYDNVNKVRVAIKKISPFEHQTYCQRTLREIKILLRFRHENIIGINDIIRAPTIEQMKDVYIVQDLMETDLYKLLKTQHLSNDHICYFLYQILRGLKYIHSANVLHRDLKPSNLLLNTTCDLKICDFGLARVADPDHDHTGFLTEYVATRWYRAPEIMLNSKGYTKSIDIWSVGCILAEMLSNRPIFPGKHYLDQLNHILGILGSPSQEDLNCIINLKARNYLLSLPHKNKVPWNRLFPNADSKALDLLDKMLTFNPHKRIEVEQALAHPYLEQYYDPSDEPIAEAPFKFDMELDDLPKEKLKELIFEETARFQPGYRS

[14] = target: Mitogen-activated protein kinase 3 (Homo sapiens) (UniProt P27361); assay: Inhibition of human ERK1 using myelin basic protein as substrate measured in presence of [gamma33P]ATP
Chain of Mitogen-activated protein kinase 3 (Homo sapiens) (P27361 whole entry): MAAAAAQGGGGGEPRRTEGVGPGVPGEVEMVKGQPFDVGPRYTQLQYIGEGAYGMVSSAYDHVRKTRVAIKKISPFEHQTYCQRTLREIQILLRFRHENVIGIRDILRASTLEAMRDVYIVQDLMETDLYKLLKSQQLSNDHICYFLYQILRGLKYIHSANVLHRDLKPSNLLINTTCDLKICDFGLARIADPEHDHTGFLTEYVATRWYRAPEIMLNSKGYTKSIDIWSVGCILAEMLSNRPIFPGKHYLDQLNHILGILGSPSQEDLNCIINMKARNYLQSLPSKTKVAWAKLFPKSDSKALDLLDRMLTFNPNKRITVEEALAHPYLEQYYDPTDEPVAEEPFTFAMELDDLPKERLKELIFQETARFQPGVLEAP

[15] = target: T1, Son of sevenless homolog 1 (Homo sapiens); assay: Biphasic activity at SOS1 in human HeLa cells assessed as reduction in ERK1/2 T202/Y204 phosphorylation at 100 uM measured after 30 mins by Western blot analysis; type: cell-based; summary of the method: as §1

Compound | fold change (FC) [1] | fold change (FC) [2] | fold change (FC) [3] | fold change (FC) [4] | fold change (FC) [5] | fold change (FC) [6] | fold change (FC) [7] | fold change (FC) [8] | fold change (FC) [9] | fold change (FC) [10] | fold change (FC) [11] | fold change (FC) [12] | inhibition [13] | inhibition [14] | Activity [15]
C[C@@H](Nc1nc(Nc2ccc(F)c(Cl)c2)nc2c(CN)cccc12)C1CC1 | 1.83 | 1.18 | 1.15 | 1.54 | 2.52 | 2.43 | 1.39 | 1.05 | 0.59 | 0.98 | 1.14 | 0.94 | – | – | –
C[C@@H](Nc1nc(Nc2ccc(F)c(Cl)c2)nc2c(CCN)cccc12)C1CC1 | 1.59 | 1.58 | 1.22 | 1.66 | 1.87 | 1.18 | 1.64 | 1.11 | 0.44 | 0.97 | 1.61 | 1.82 | – | – | –
C[C@@H](Nc1nc(Nc2ccc(F)c(Cl)c2)nc2ccccc12)C1CC1 | 1.67 | 0.69 | 0.95 | 1.39 | 1.61 | 3.68 | 0.85 | 1.16 | 4.01 | 0.53 | 1.26 | 1.03 | inactive | inactive | –
C[C@@H](Nc1nc(Nc2ccc(F)c(Cl)c2)nc2c(C3=CCNCC3)cccc12)C1CC1 | 1.98 | 1.6 | 1.41 | 1.51 | 1.98 | 1.16 | 1.08 | 1.43 | 0.58 | 1.72 | 1.56 | 1.29 | – | – | –
CC[C@@H](Nc1nc(Nc2ccc(F)c(Cl)c2)nc2ccccc12)C1CCC1 | – | – | – | – | – | – | – | – | – | – | – | – | – | – | inactive
Clc1cc(Cl)cc(Nc2nc(NCc3ccco3)c3ccccc3n2)c1 | – | – | – | – | – | – | – | – | – | – | – | – | – | – | inactive
C[C@@H](Nc1nc(Nc2ccc(F)c(Cl)c2)nc2ccccc12)C1CCC1 | – | – | – | – | – | – | – | – | – | – | – | – | – | – | inactive
CC[C@H](Nc1nc(Nc2ccc(F)c(Cl)c2)nc2ccccc12)C1CC1 | – | – | – | – | – | – | – | – | – | – | – | – | – | – | inactive
CC(C)C[C@@H](Nc1nc(Nc2ccc(F)c(Cl)c2)nc2ccccc12)C1CC1 | – | – | – | – | – | – | – | – | – | – | – | – | – | – | inactive
